S1P4 agonist = S1P4 receptor agonists, primary screen, cell-based. Sphingosine 1-phosphate receptor 4 (Homo sapiens), O95977. AID 1509, 2009. 220,000 compounds, 0.35% hits. S1P4-expressing cell line, agonist reporter assay. activation, % at 4.98 µM; in the data active = activation above about 11%;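 also: 0% = DMSO vehicle and 100% = reference agonist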
Target sequence (O95977 whole entry, looked up): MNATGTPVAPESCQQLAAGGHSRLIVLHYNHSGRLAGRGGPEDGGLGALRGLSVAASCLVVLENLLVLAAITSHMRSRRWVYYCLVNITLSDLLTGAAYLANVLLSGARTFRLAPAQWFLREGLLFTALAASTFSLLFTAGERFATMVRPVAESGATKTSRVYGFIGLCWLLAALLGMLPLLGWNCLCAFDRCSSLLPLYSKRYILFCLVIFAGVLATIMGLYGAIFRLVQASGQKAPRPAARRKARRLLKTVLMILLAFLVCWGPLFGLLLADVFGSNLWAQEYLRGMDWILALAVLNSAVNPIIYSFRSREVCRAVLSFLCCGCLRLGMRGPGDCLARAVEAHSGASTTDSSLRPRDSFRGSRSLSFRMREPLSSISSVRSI
S1P3 antag = S1P3 receptor antagonists, primary screen, cell-based. CHO S1P3 NFAT-BLA reporter, FRET fluorescence, antagonist mode. inhibition, % at 4.98 µM. 170,000 compounds, 0.27% hits. AID 485, 2006;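 active = inhibition above the plate cutoff, the mean inhibition of test wells on that plate plus 3 SD, cut at about 28% in these data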;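 also: cells challenged with S1P at its EC80 of 0.8 µM; blue over green emission ratio from cleaved BLA substrate after 4 h stimulation; 0% = S1P-stimulated wells and 100% = unstimulated DMSO-only wells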
S1P4 antag = S1P4 receptor antagonists, primary screen, cell-based. Sphingosine 1-phosphate receptor 4 (Homo sapiens), O95977. S1P4-expressing cells, antagonist mode, reporter read-out. inhibition, % at 4.98 µM. 220,000 compounds, 0.26% hits. AID 1510, 2009; in the data active = inhibition above about 29%;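 also: 0% = wells stimulated with agonist and 100% = vehicle wells without agonist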
TNAP act hiacc = TNAP activators at high phosphate acceptor level, primary screen, biochemical, luminescence, uHTS. Alkaline phosphatase, tissue-nonspecific isozyme (Homo sapiens), P05186. purified TNAP, CDP-star luminescence, 1 M DEA, 30 min; active compounds read high; 0 = EDTA background, 1 = DMSO-only activity. activation factor at 20 µM. 200,000 tested, under 10 active;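 active = activation factor at least 2 at 20 µM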
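Dosing: 20 µM single point. System: human TNAP. Amount: TNAP 1/800 final. Incubation: 30 min, room temperature. Read-out: TNAP activation factor scaled between EDTA and DMSO control wells. Signal: luminescence from CDP-star hydrolysis. Medium: 1 M DEA, pH 9.8, Mg2+, Zn2+. Control set: EDTA negative control, DMSO positive control.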
TNAP inh hi DEA = human TNAP enzyme inhibitors, primary screen, biochemical, luminescent, high phosphate acceptor level, uHTS | purified TNAP, CDP-star luminescence, 1 M DEA | inhibition, % at 20 µM | 200,000 compounds, 0.03% hits;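 active = over 50% inhibition of tissue-nonspecific alkaline phosphatase at 20 µM in the single-dose screen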;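 also: plate controls were DMSO wells for no effect and EDTA-quenched wells as full inhibition for full effect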
TNAP inh noacc = human TNAP enzyme inhibitors, primary screen, biochemical, luminescent, no phosphate acceptor, uHTS; Alkaline phosphatase, tissue-nonspecific isozyme (Homo sapiens), P05186; purified TNAP, CDP-star luminescence, 30 min; inhibition, % at 20 µM; 200,000 compounds, 0.26% hits; AID 1012, 2008;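 active = tissue-nonspecific alkaline phosphatase inhibition above about 50% at 20 µM in the single-dose screen, limit read from the data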;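 also: 0% = DMSO negative control and 100% = EDTA positive control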
Starred values were filed as active, the others as inactive; . = not tested or not shown. Hits are enriched below; roughly 1.1% of the tested compounds scored in any of these assays.

SMILES	S1P4 agonist	S1P3 antag	S1P4 antag	TNAP act hiacc	TNAP inh hi DEA	TNAP inh noacc
CC(=O)Nc1ccc(S(=O)(=O)NCC(=O)NCCc2ccc(S(N)(=O)=O)cc2)cc1	-1.5	-9.2	6.4	1	3.8	15.9
CCOC(=O)C(C)(C)N(Cc1ccc(Cl)cc1)S(=O)(=O)c1ccc(Cl)c([N+](=O)[O-])c1	-0.7	1.1	1.9	1	-3.6	-11.6
O=C(CCC1CCCCC1)NCc1ccncc1	-1.0	82.5*	-22.6	1	-4.8	-15.9
COc1ccc(S(=O)(=O)N2CCCC2)cc1C(C)C	1.6	-11.9	8.2	1.1	-5.8	-2.4
C#CC(=O)N(c1cccc(OC)c1)C(C(=O)NC1CCCC1)c1cccs1 (configuration not stated)	1.3	.	30.3*	1.1	-5.4	-10.7
NS(=O)(=O)c1cccc(NC(=S)NC(=O)c2cccc([N+](=O)[O-])c2)c1	0.8	-7.2	-7.0	0.9	7.1	69.6*
O=C(Nc1ccc(F)cc1F)NC1CC1	-0.2	2.6	0.9	1	1.9	-7.6
O=C(O)c1ccccc1-c1ccccc1C(=O)Nc1cccc(-c2nc3ccccc3o2)c1	1.7	-13.0	-8.2	1.1	-7.2	-10.7
C/C(=N/NC(=O)C(=O)N/N=C(/C)c1ccccc1)c1ccccc1	-1.1	-19.1	-16.1	1	-1.3	-58.4
O=C(Nc1ccccc1NC(=O)c1ccco1)c1ccco1	0.9	68.9*	-0.4	1	-4.9	-9.5
CCC(=O)n1nc(-c2ccc(OC)cc2)nc1SC	3.0	.	-10.2	1	2.6	54.0*
O=C(c1ccccc1)c1cn[nH]c1-c1ccccc1O	-2.0	.	0.5	1	0.7	77.6*
COC(=O)C1CCN(c2ccc(Cl)nn2)CC1	-0.7	-7.0	-12.2	1.1	-6.2	-20.0
Cc1cccc(C)c1NC(=S)NCCc1ccc(O)c(O)c1	1.2	-15.3	5.5	1	1.1	60.1*
CNC[C@H](O)c1ccc(O)c(O)c1	-0.5	-5.7	-12.5	0.9	9.0	77.6*
O=C(Nc1ccccc1N1CCN(c2ccc(F)cc2)CC1)c1ccccc1	-0.8	62.3*	-5.9	1	-2.3	-7.0
Nc1nnn(CC(=O)N/N=C/C=C/c2ccccc2)n1	0.1	2.5	3.0	.	.	.
CCOC(=O)Cc1csc(NC(=O)/C=C/c2ccc(OC)cc2)n1	-1.5	12.3	14.5	1	2.1	-3.0
COC(=O)c1ccc2c(c1)C(=O)/C(=C/c1ccc(O)cc1)O2	-0.9	-3.7	-9.6	0.4	55.0*	46.0
Cc1cc2[nH]cnc2c([N+](=O)[O-])c1C	0.0	-15.7	9.8	1.1	-5.5	-14.6
Nc1c(Cl)ncnc1N/N=C/c1ccc2ccccc2n1	0.8	24.1	-15.6	0.5	54.2*	-22.4
O=C(/C=C/c1ccc(Cl)cc1)c1cccnc1	-0.3	.	19.8	1	0.6	-1.9
COc1ccc(-c2nc(SC)n(C(=O)c3ccco3)n2)cc1	0.9	10.9	-10.2	1.1	-6.6	51.7*
COc1ccc(NC(=O)CSc2ccccc2)c([N+](=O)[O-])c1	-1.3	-2.8	3.9	1	1.8	-2.3
C[C@@H](C(=O)Nc1ccc2ccccc2c1)[C@H]1C[C@]1(C)[C@H](NC(=O)OCc1ccccc1)c1ccccc1	2.1	32.1*	14.3	1.1	-5.9	-13.6
SMILES	S1P4 agonist	S1P3 antag	S1P4 antag	TNAP act hiacc	TNAP inh hi DEA	TNAP inh noacc
COc1ccccc1-c1nnc(SCc2ccccn2)n1C	-1.3	-36.3	-10.3	1.1	-8.6	-9.8
CC(C)(C)C(=O)/C(=C\c1ccc([N+](=O)[O-])cc1)n1cncn1	-0.2	.	54.8*	1	-4.6	-13.2
Cc1cc(CNCc2c(C(=O)N3CCCCCCC3)nc3ccc(Cl)cn23)nn1C	-0.2	-5.9	-24.8	1	-1.3	-3.9
CNC[C@H](O)c1cccc(O)c1	1.3	-4.2	-8.8	1	2.7	-5.6
O=C(CCC1CCCN(c2ncccn2)C1)NCc1ccc(F)c(F)c1 (configuration not stated)	-1.0	-21.0	7.5	1	2.3	-3.9
CCOc1ccc(C2C3=C(CCCC3=O)Nc3nc(C(F)(F)F)nn32)cc1OC (configuration not stated)	-0.2	-6.4	-1.6	1	-0.8	-7.4
CCN(CC)S(=O)(=O)c1cccc(C(=O)NCCc2ccccc2)c1	-2.9	.	-11.2	.	.	.
COc1ccc(/C=C/C(=O)O)cc1S(=O)(=O)NC1CCS(=O)(=O)C1 (configuration not stated)	0.4	-11.8	2.5	1	-3.8	-2.9
O=[N+]([O-])c1ccccc1CNC1CCCc2ccccc21 (configuration not stated)	1.7	-11.2	-7.9	1	-3.6	-11.7
CCCC1(c2ccccc2)NC(=O)N(CC(=O)Nc2cc(S(=O)(=O)N3CCOCC3)ccc2Cl)C1=O (configuration not stated)	-0.1	-19.5	-10.2	1.1	-6.0	-1.5
COc1ccc(-n2nc(C#N)c(Cl)cc2=O)cc1	-5.2	-2.0	30.1*	1	-4.1	-11.8
Nc1ccc(N(CCO)CCO)cc1	2.8	-5.7	-5.3	1	-3.1	-12.7
CN=c1scc(-c2ccco2)n1/N=C/c1ccc(O)c(O)c1	1.7	-0.6	14.6	0.9	11.3	67.4*
CC(C)=C(NC(=O)c1ccccc1)C(=O)Nc1cccc(C(=O)O)c1	0.6	5.6	-18.7	1	-3.2	-8.7
O=C(Nc1ncc(Br)s1)C(Cc1ccccc1)n1cccc1 (configuration not stated)	-0.5	66.8*	23.6	1.1	-5.3	-14.1
Cc1ccc(NC(=O)c2ccc(Nc3c([N+](=O)[O-])cc([N+](=O)[O-])cc3[N+](=O)[O-])cc2)cc1	0.7	9.7	-3.1	0.5	53.7*	-6.2
COc1ccc(-c2[nH]ncc2CN2CCN(Cc3cccs3)CC2)c(F)c1	-1.1	-5.2	-7.8	1	-4.9	62.6*
O=C(N/N=C/c1ccco1)c1cc(-c2ccc(Cl)s2)[nH]n1	1.2	8.5	-14.4	0.8	15.0	54.2*
O=C(Oc1cccc2cccnc12)c1cccc([N+](=O)[O-])c1	-0.8	-6.3	-9.6	1	-3.9	-11.2
CCc1ccccc1NC(=O)N1C2CCCC1CC(NC(=O)C(C)(C)C)C2 (configuration not stated)	0.3	62.9*	-11.7	1	-2.7	-2.1

Screening results deposited in PubChem by several laboratories.
